Active and inactive are the calls of the source. The calls are words filed in the database; no cut-off is given here.
Columns and labels:
[1] = molecular target: Angiotensin-converting enzyme (Homo sapiens) (UniProt P12821); assay: Inhibition of ACE (unknown origin) at 1 uM using synthetic peptide hippuryl-histidyl-leucine substrate by high-throughput colorimetric screening method
In short: (§1)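 ACE activity was followed by the release of hippuric acid from the substrate hippuryl-histidyl-leucine. The released hippuric acid was converted to a yellow product with pyridine and benzene sulfonyl chloride, and the colour was read colorimetrically as absorbance. Each condition was run in triplicate and averaged, with lisinopril as the reference standard.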

[2] = molecular target: Angiotensin-converting enzyme (Homo sapiens) (UniProt P12821); assay: Inhibition of ACE (unknown origin) at 0.5 uM to 10 uM uM using synthetic peptide hippuryl-histidyl-leucine substrate by high-throughput colorimetric screening method; in short: as §1
[3] = molecular target: Angiotensin-converting enzyme (Homo sapiens) (UniProt P12821); assay: Inhibition of ACE (unknown origin) at 1 uM using synthetic peptide hippuryl-histidyl-leucine substrate by high-throughput colorimetric screening method relative to lisinopril

Angiotensin-converting enzyme (Homo sapiens), sequence (P12821 whole entry): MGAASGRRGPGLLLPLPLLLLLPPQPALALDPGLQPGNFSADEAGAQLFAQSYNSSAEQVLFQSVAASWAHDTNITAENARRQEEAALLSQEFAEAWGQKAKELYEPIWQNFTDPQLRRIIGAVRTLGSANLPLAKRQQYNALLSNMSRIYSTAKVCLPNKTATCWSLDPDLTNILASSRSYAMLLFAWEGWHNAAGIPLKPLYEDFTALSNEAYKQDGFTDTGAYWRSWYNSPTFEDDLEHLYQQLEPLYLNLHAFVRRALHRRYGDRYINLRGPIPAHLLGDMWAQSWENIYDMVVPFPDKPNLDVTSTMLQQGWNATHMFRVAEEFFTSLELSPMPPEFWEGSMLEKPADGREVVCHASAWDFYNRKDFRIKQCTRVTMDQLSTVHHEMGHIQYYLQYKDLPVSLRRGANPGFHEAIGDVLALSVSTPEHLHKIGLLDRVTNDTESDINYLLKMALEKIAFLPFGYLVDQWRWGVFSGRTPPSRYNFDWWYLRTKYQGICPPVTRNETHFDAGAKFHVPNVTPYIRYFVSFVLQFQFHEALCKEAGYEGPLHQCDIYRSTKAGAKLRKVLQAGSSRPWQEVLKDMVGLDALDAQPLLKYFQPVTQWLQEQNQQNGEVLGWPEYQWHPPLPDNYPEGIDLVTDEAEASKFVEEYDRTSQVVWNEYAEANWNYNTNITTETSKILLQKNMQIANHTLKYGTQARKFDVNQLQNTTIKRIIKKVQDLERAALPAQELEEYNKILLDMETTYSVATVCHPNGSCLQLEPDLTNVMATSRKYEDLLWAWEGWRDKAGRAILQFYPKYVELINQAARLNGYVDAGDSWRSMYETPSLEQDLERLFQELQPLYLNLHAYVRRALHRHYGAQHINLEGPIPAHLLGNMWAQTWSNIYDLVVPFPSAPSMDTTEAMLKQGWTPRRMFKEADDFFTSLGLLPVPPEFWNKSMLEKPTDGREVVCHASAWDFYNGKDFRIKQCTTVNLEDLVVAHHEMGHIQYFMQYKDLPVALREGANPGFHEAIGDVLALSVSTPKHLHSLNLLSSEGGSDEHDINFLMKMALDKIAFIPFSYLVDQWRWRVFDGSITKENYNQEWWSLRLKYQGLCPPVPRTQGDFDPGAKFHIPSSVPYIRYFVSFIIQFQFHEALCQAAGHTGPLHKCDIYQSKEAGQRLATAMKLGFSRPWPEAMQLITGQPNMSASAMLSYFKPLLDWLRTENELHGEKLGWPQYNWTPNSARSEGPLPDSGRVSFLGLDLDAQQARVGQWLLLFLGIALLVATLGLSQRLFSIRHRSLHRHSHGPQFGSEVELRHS

Compound	inhibition [1] [%]	inhibition [2]	inhibition [3] [%]
Cc1nc2ccccc2c(=O)n1CC(O)COc1cccc2[nH]c3ccccc3c12 (stereo not drawn)	17		
O=c1c2ccccc2nc(-c2ccc(F)cc2)n1CC(O)COc1cccc2[nH]c3ccccc3c12 (stereo not drawn)	17		
O=c1c2ccccc2nc(-c2ccc([N+](=O)[O-])cc2)n1CC(O)COc1cccc2[nH]c3ccccc3c12 (stereo not drawn)	17		
O=c1c2ccccc2nc(-c2ccccc2)n1CC(O)COc1cccc2[nH]c3ccccc3c12 (stereo not drawn)	> 75	Active	100

Now from value to compound:

inhibition [1] [%]	inhibition [2]	inhibition [3] [%]	Compound
> 75	Active	82.9	O=c1c2ccccc2nc(C(F)(F)F)n1CC(O)COc1cccc2[nH]c3ccccc3c12 (stereo not drawn)
> 75	Active	100	Cc1ccc(-c2nc3ccccc3c(=O)n2CC(O)COc2cccc3[nH]c4ccccc4c23)cc1 (stereo not drawn)
17			O=c1c2ccccc2nc(-c2ccc(Cl)cc2Cl)n1CC(O)COc1cccc2[nH]c3ccccc3c12 (stereo not drawn)

— ChEMBL document CHEMBL3414498, “Design and synthesis of 3-(3-((9H-carbazol-4-yl)oxy)-2-hydroxypropyl)-2-phenylquinazolin-4(3H)-one derivatives to induce ACE inhibitory activity” (Eur J Med Chem, 2015)
